Data on 18 molecules can be found in ChEMBL document CHEMBL1134988, “Prodrugs of 4'-demethyl-4-deoxypodophyllotoxin: synthesis and evaluation of the antitumor activity” (2002).

Calls of active or inactive are those of the source. The calls are words filed in the database; no cut-off is given here.

The test system of one test is A549. In words: In vitro cytotoxicity against A549 (human lung carcinoma) cell line. Type of test: functional. As to conditions: read-out: ED50 (the source's name).
The next test has as its system MCF7. Kind of test: In vitro cytotoxicity against MCF-7 (human breast carcinoma) cell line. Type of test: functional. The conditions noted are these: read-out: ED50 (the source's name).
For test [1], the system named is Mus musculus. In words: Antitumor activity against Lewis lung carcinoma (LLC) cells transplanted s.c. into the auxiliary region of the BDF1 mice at a formulable dose of 0.06 mmol/kg/day. The test is classed as functional. In outline: (§1)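 LLC cells implanted sc in the axillary region of BDF1 mice. Dosing began 24 h later: ip injection on days 1, 5 and 9 in 5% DMSO/15% Cremophore in saline. Tumour length and width measured on day 17, with TV = L×W²/2. IR (%) = (mean control TV − mean treated TV)/mean control TV × 100.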

The subject of another test is SK-MEL-2. In words: In vitro cytotoxicity against SK-MEL-2 (human melanoma) cell line. Type of test: functional. As to conditions: read-out: ED50 (the source's name).
In test [2] the test system is Mus musculus. In words: Antitumor activity against Lewis lung carcinoma (LLC) cells transplanted s.c. into the auxiliary region of the BDF1 mice at a maximum tolerated dose of 0.3 mmol/kg/day. Type of test: functional. Put shortly:
(§2)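 BDF1 mice carried sc LLC grafts in the axillary region. Starting 24 h after implantation, doses were given ip on days 1, 5 and 9. Tumour length and width were measured on day 17 and TV = L×W²/2. Inhibition rate (%) was the reduction in mean TV relative to the control group.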

Test [3] concerns Mus musculus. In words: Antitumor activity against Lewis lung carcinoma (LLC) cells transplanted s.c. into the auxiliary region of the BDF1 mice at a formulable dose of 0.06 mmol/kg/day; Not active. Type of test: functional, organism-based. In outline:
as §1

The test system of test [4] is Mus musculus. Kind of test: Antitumor activity against Lewis lung carcinoma (LLC) cells transplanted s.c. into the auxiliary region of the BDF1 mice at a maximum tolerated dose of 0.42 mmol/kg/day. Type of test: functional. In outline: as §2
Test [5] has as its system Mus musculus. In words: Antitumor activity against Lewis lung carcinoma (LLC) cells transplanted s.c. into the auxiliary region of the BDF1 mice at a maximum tolerated dose of 0.36 mmol/kg/day. The test is classed as functional. Put shortly:
as §2

The subject of test [6] is Mus musculus. Kind of test: Antitumor activity against Lewis lung carcinoma (LLC) cells transplanted s.c. into the auxiliary region of the BDF1 mice at a maximum tolerated dose of 0.06 mmol/kg/day. Type of test: functional. In outline: as §2

On to `COc1cc([C@@H]2c3cc4c(cc3C[C@H]3COC(=O)[C@@H]32)OCO4)cc(OC)c1O` [4'-DEMETHYLDEOXYPODOPHYLLOTOXIN], for which the EC50 in the test with A549 was 15 nM; in the test on MCF7, 18 nM; with SK-MEL-2, 12 nM. In addition, in the test with Mus musculus [1], the Inhibition rate was 13%.

Turning to `COc1cc([C@@H]2c3cc4c(cc3C[C@H]3COC(=O)[C@@H]32)OCO4)cc(OC)c1OCc1ccc(N)cc1`, the EC50 is 114 nM in the test on A549, 99 nM in the test on MCF7 and 152 nM with SK-MEL-2. In the test on Mus musculus [2], this molecule displayed an Inhibition rate of 80%.

On to `COc1cc([C@@H]2c3cc4c(cc3C[C@H]3COC(=O)[C@@H]32)OCO4)cc(OC)c1OC(=O)Nc1ccc(F)cc1`, for which the EC50 stood at 86 nM with A549, 76 nM in the test on MCF7 and 78 nM with SK-MEL-2. The molecule further had an Inhibition rate in the test with Mus musculus [1] of 69%.

With `CCNC(=O)Oc1c(OC)cc([C@@H]2c3cc4c(cc3C[C@H]3COC(=O)[C@@H]32)OCO4)cc1OC`, in the test on Mus musculus [3], the Inhibition rate entry was “inactive”. The EC50 in the test with A549 amounted to 132 nM; with MCF7, 142 nM; with SK-MEL-2 it was 143 nM.

Regarding `COc1cc([C@@H]2c3cc4c(cc3C[C@H]3COC(=O)[C@@H]32)OCO4)cc(OC)c1OC(=O)CCCCCCCN`, the results for the EC50 in the test on A549, in the test on MCF7 and with SK-MEL-2 were 74 nM, 69 nM and 61 nM, respectively. Besides, in the test on Mus musculus [4], the Inhibition rate came to 80%.

Consider `COc1cc([C@@H]2c3cc4c(cc3C[C@H]3COC(=O)[C@@H]32)OCO4)cc(OC)c1OC(=O)[C@H](C)N`, for which the EC50 in the test with A549 stood at 22 nM; with MCF7, 11 nM; with SK-MEL-2, 9 nM. Besides, in the test with Mus musculus [2], the Inhibition rate is 41%.

With `COc1cc([C@@H]2c3cc4c(cc3C[C@H]3COC(=O)[C@@H]32)OCO4)cc(OC)c1OC(=O)NC(C)C`, in the test on Mus musculus [3], the Inhibition rate entry was “inactive”. Also, the values for the EC50 with A549, with MCF7 and with SK-MEL-2 were 153 nM, 166 nM and 165 nM, respectively.

In the case of `COc1cc([C@@H]2c3cc4c(cc3[C@@H](O[C@@H]3O[C@@H]5CO[C@@H](C)O[C@H]5[C@H](O)[C@H]3O)[C@H]3COC(=O)[C@H]23)OCO4)cc(OC)c1O` [ETOPOSIDE], the EC50 in the test with A549 was found to be 1900 nM. In addition, in the test with Mus musculus [1], the Inhibition rate was found to be 78%.

Turning to `COc1cc([C@@H]2c3cc4c(cc3C[C@H]3COC(=O)[C@@H]32)OCO4)cc(OC)c1OC` [DESOXYPODOPHYLLOTOXIN], the figures for the EC50 in the test on A549, in the test with MCF7 and in the test on SK-MEL-2 were 23 nM, 11 nM and 14 nM, respectively. This molecule also showed an Inhibition rate in the test with Mus musculus [1] of 59%.

For `COc1cc([C@@H]2c3cc4c(cc3C[C@H]3COC(=O)[C@@H]32)OCO4)cc(OC)c1OC(=O)NCCO`, the EC50 in the test on A549 worked out at 62 nM; in the test on MCF7, 46 nM; in the test on SK-MEL-2 it was 59 nM. For the same molecule, the Inhibition rate with Mus musculus [1] is listed as 95%.

`COc1cc([C@@H]2c3cc4c(cc3C[C@H]3COC(=O)[C@@H]32)OCO4)cc(OC)c1OC(=O)CCCN` registered an Inhibition rate with Mus musculus [5] of 85%. Moreover, the EC50 in the test on A549 was found to be 92 nM; with MCF7, 89 nM; in the test with SK-MEL-2 it was 91 nM.

As for `COc1cc([C@@H]2c3cc4c(cc3C[C@H]3COC(=O)[C@@H]32)OCO4)cc(OC)c1OC(=O)CCCCCN`, in the test on Mus musculus [6], the Inhibition rate is 89%. The figures for the EC50 in the test on A549, in the test with MCF7 and in the test on SK-MEL-2 were 89 nM, 72 nM and 77 nM, respectively.

As to `COc1cc([C@@H]2c3cc4c(cc3C[C@H]3COC(=O)[C@@H]32)OCO4)cc(OC)c1OC(=O)NC1CCCCC1`, in the test on Mus musculus [3], the Inhibition rate result was “inactive”. Moreover, the EC50 worked out at 163 nM with A549, 197 nM with MCF7 and 152 nM with SK-MEL-2.

As for `COc1cc([C@@H]2c3cc4c(cc3C[C@H]3COC(=O)[C@@H]32)OCO4)cc(OC)c1OC(=O)[C@@H](N)Cc1ccccc1`, the Inhibition rate in the test on Mus musculus [5] is reported as 80%. The EC50 in the test with A549 amounted to 87 nM; with MCF7, 72 nM; in the test on SK-MEL-2, 59 nM.

Take `COc1cc([C@@H]2c3cc4c(cc3C[C@H]3COC(=O)[C@@H]32)OCO4)cc(OC)c1OC(=O)CN`: the EC50 turned out to be 12 nM in the test with A549, 31 nM in the test with MCF7 and 34 nM in the test with SK-MEL-2. For the same molecule, the Inhibition rate in the test with Mus musculus [2] came to 33%.

For the molecule `COc1cc([C@@H]2c3cc4c(cc3C[C@H]3COC(=O)[C@@H]32)OCO4)cc(OC)c1OC(=O)OCCCl`, the EC50 was 92 nM in the test with A549, 88 nM with MCF7 and 72 nM in the test on SK-MEL-2.

Consider `COc1cc([C@@H]2c3cc4c(cc3C[C@H]3COC(=O)[C@@H]32)OCO4)cc(OC)c1OC(=O)CCN`, for which the values for the EC50 in the test with A549, in the test with MCF7 and in the test on SK-MEL-2 were 97 nM, 83 nM and 79 nM, respectively. This molecule also came in with an Inhibition rate in the test with Mus musculus [2] of 85%.

With `COc1ccc(NC(=O)Oc2c(OC)cc([C@@H]3c4cc5c(cc4C[C@H]4COC(=O)[C@@H]43)OCO5)cc2OC)cc1`, the Inhibition rate entry with Mus musculus [3] was “inactive”. Also, the EC50 came to 96 nM in the test with A549, 93 nM in the test on MCF7 and 89 nM with SK-MEL-2.
